Laboratory results published in publication PMC6218153 (Journal of Alzheimer's Disease Reports, 2018).
Where no end group is shown, it is not given here.

Assay: PK study in plasma and CSF after single IV, SC or IN dose
Format: in vivo, rat
Method in brief: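 Cannulated rats (jugular vein, intracisternal; n = 6/route) received a single dose in PBS: IV or SC ~11 mg/kg over 1 min, or IN ~5.5 mg/kg, 10 μL per nostril at 6-min intervals over 18 min. K2EDTA plasma was taken pre-dose to 165 min and CSF pre-dose to 150/180 min. LC/MS/MS (ESI+, 1007.55 > 876.35) with noncompartmental PK; CL = Dose/AUC. CSF ratio = dose-normalised CSF AUC relative to IV.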

[1] = rat, in vivo, 5.5 mg/kg, IN 5.5 mg/kg, CSF
[2] = rat, in vivo, inhaled or intranasal, 5.5 mg/kg, IN 5.5 mg/kg, plasma
[3] = rat, in vivo, sc, 11 mg/kg, SC 11 mg/kg, CSF
[4] = rat, in vivo, sc, 11 mg/kg, SC 11 mg/kg, plasma

DEEEDEEL [P8, DEEEDEEL]
P8 concentration in plasma (IV 11.0 mg/kg single dose, 130 min, Rat 1): 42.0 ng/mL | P8 concentration in plasma (IV 11.0 mg/kg single dose, 130 min, Rat 2): 18.3 ng/mL | P8 concentration in plasma (IV 11.0 mg/kg single dose, 130 min, Rat 3): 20.7 ng/mL | P8 concentration in CSF (IV 11.0 mg/kg single dose, 150 min, Rat 1): 4.88 ng/mL | P8 concentration in CSF (IV 11.0 mg/kg single dose, 150 min, Rat 2): 4.30 ng/mL | P8 concentration in CSF (IV 11.0 mg/kg single dose, 150 min, Rat 3): 3.57 ng/mL | P8 concentration in plasma (IV 11.0 mg/kg single dose, 165 min, Rat 1): 18.9 ng/mL | P8 concentration in plasma (IV 11.0 mg/kg single dose, 165 min, Rat 3): 9.72 ng/mL | P8 concentration in CSF (IV 11.0 mg/kg single dose, 180 min, Rat 1): 4.11 ng/mL | P8 concentration in CSF (IV 11.0 mg/kg single dose, 180 min, Rat 3): 1.06 ng/mL | P8 concentration in CSF (SC 11.0 mg/kg single dose, 10 min, Rat 1): 7.06 ng/mL | P8 concentration in CSF (SC 11.0 mg/kg single dose, 10 min, Rat 2): 22.6 ng/mL | P8 concentration in CSF (SC 11.0 mg/kg single dose, 10 min, Rat 3): 1.75 ng/mL | P8 concentration in CSF (SC 11.0 mg/kg single dose, 30 min, Rat 1): 25.2 ng/mL | P8 concentration in CSF (SC 11.0 mg/kg single dose, 30 min, Rat 2): 12.8 ng/mL | P8 concentration in CSF (SC 11.0 mg/kg single dose, 30 min, Rat 3): 8.03 ng/mL | P8 concentration in CSF (SC 11.0 mg/kg single dose, 60 min, Rat 1): 26.5 ng/mL | P8 concentration in CSF (SC 11.0 mg/kg single dose, 60 min, Rat 2): 17.1 ng/mL | P8 concentration in CSF (SC 11.0 mg/kg single dose, 60 min, Rat 3): 10.3 ng/mL | P8 concentration in plasma (SC 11.0 mg/kg single dose, 70 min, Rat 2): 4,150 ng/mL | P8 concentration in plasma (SC 11.0 mg/kg single dose, 70 min, Rat 3): 1,220 ng/mL | P8 concentration in plasma (SC 11.0 mg/kg single dose, 90 min, Rat 1): 2,600 ng/mL | P8 concentration in plasma (SC 11.0 mg/kg single dose, 90 min, Rat 2): 3,570 ng/mL | P8 concentration in plasma (SC 11.0 mg/kg single dose, 90 min, Rat 3): 908 ng/mL | P8 concentration in CSF (SC 11.0 mg/kg single dose, 100 min, Rat 1): 21.6 ng/mL | P8 concentration in CSF (SC 11.0 mg/kg single dose, 100 min, Rat 2): 16.3 ng/mL | P8 concentration in CSF (SC 11.0 mg/kg single dose, 100 min, Rat 3): 8.31 ng/mL | P8 concentration in plasma (SC 11.0 mg/kg single dose, 110 min, Rat 1): 2,120 ng/mL | P8 concentration in plasma (SC 11.0 mg/kg single dose, 110 min, Rat 2): 2,410 ng/mL | P8 concentration in plasma (SC 11.0 mg/kg single dose, 110 min, Rat 3): 804 ng/mL | P8 concentration in plasma (SC 11.0 mg/kg single dose, 130 min, Rat 1): 1,870 ng/mL | P8 concentration in plasma (SC 11.0 mg/kg single dose, 130 min, Rat 2): 3,030 ng/mL | P8 concentration in plasma (SC 11.0 mg/kg single dose, 130 min, Rat 3): 619 ng/mL | P8 concentration in CSF (SC 11.0 mg/kg single dose, 150 min, Rat 1): 11.8 ng/mL | P8 concentration in CSF (SC 11.0 mg/kg single dose, 150 min, Rat 2): 10.7 ng/mL | P8 concentration in CSF (SC 11.0 mg/kg single dose, 150 min, Rat 3): 5.71 ng/mL | P8 concentration in plasma (SC 11.0 mg/kg single dose, 165 min, Rat 1): 1,010 ng/mL | P8 concentration in plasma (SC 11.0 mg/kg single dose, 165 min, Rat 2): 1,600 ng/mL | P8 concentration in plasma (SC 11.0 mg/kg single dose, 165 min, Rat 3): 356 ng/mL | mean plasma exposure, SC relative to IN, corrected for dose (rat): 25 fold | percent of dose absorbed, SC relative to IN (rat): 25 fold | ratio or relative % F across the blood-brain barrier, % of the plasma concentrations (rat): < 1% | CSF Ratio (dose normalized CSF AUC of route / of IV dose) (rat, IN 5.5 mg/kg): 0.10±0.092 | Plasma: CSF Ratio (AUC) (rat, IN 5.5 mg/kg): 0.041±0.041 | Plasma: CSF Ratio (Cmax) (rat, IN 5.5 mg/kg): 0.064±0.093 | Tmax (rat, IN 5.5 mg/kg, CSF): 27 ± 29 min | CSF exposure as % of plasma exposure (rat, IV): about 0.5% | Plasma: CSF Ratio (AUC) (rat, IV 11 mg/kg): 0.0052±0.0015 | peak CSF Cmax (rat, IV 11 mg/kg, CSF, at the 10-min time point (first time point)): 65.6 ng/mL | t1/2 (rat, IV 11 mg/kg, plasma, terminal, 11 mg/kg): 21.9 ± 8.18 min | clearance as share of hepatic liver blood flow (rat, IV, based on a 70 mL/min/kg estimate): about 25% | CSF exposure as % of plasma exposure (rat, SC): about 0.5% | CSF Ratio (dose normalized CSF AUC of route / of IV dose) (rat, SC 11 mg/kg): 0.72±0.29 | Plasma: CSF Ratio (AUC) (rat, SC 11 mg/kg): 0.0055±0.00054 | Plasma: CSF Ratio (Cmax) (rat, SC 11 mg/kg): 0.0037±0.0005 | AUC [1]: 5.5 ng·h/mL | Cmax [1]: 12.4 ± 17.7 ng/mL | Tmax (rat, in vivo, 5.5 mg/kg, Tmax, IN 5.5 mg/kg, CSF): 26.7 min | bioavailability (rat, in vivo, inhaled or intranasal, 5.5 mg/kg): 2.8 ± 0.88% | AUC [2]: 146 ng·h/mL | Cmax [2]: 197 ± 62.7 ng/mL | Tmax (rat, in vivo, inhaled or intranasal, 5.5 mg/kg, Tmax, IN 5.5 mg/kg, plasma): 5 min | Vd (rat, in vivo, iv, 11 mg/kg): 0.546 ± 0.306 L/kg | clearance (rat, in vivo, iv, 11 mg/kg): 17.6 ± 5.65 mL/min/kg | AUC (rat, in vivo, iv, 11 mg/kg, IV 11 mg/kg, CSF): 54.5 ng·h/mL | AUC (rat, in vivo, iv, 11 mg/kg, IV 11 mg/kg, plasma): 11300 ng·h/mL | half-life (rat, in vivo, iv, 11 mg/kg, t1/2, rat, IV 11 mg/kg, plasma, terminal): 22 ± 8.2 min | bioavailability (rat, in vivo, sc, 11 mg/kg): 65 ± 21% | AUC [3]: 39.7 ng·h/mL | AUC [4]: 7380 ng·h/mL | Cmax [3]: 19.8 ± 8.46 ng/mL | Cmax [4]: 5390 ng/mL | Tmax (rat, in vivo, sc, 11 mg/kg, Tmax, SC 11 mg/kg, CSF): 43 min | Tmax (rat, in vivo, sc, 11 mg/kg, Tmax, SC 11 mg/kg, plasma): 25 min
